Source: ChEMBL document CHEMBL2321719, “Discovery of novel α₁-adrenoceptor ligands based on the antipsychotic sertindole suitable for labeling as PET ligands” (Bioorg Med Chem, 2013)

Assays:
[1] = Selectivity ratio of Ki for human dopamine D2 receptor to Ki for bovine alpha1A adrenoceptor
Procedure, shortened: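 D2: human receptor in CHO membranes, 0.1 nM [3H]spiperone, 50 mM Tris pH 7.4, nonspecific binding with haloperidol, 30 min at 37 °C. Both used GF/B filtration, ≥2 ten-point curves and Cheng–Prusoff.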

[2] = target: T1, Alpha-1A adrenergic receptor (Bos taurus, UniProt P18130); assay: Displacement of [3H]prazosine from bovine alpha1A adrenoceptor expressed in BHK cells after 20 mins by scintillation counting analysis; type: cell-based
T1 sequence (P18130 whole entry): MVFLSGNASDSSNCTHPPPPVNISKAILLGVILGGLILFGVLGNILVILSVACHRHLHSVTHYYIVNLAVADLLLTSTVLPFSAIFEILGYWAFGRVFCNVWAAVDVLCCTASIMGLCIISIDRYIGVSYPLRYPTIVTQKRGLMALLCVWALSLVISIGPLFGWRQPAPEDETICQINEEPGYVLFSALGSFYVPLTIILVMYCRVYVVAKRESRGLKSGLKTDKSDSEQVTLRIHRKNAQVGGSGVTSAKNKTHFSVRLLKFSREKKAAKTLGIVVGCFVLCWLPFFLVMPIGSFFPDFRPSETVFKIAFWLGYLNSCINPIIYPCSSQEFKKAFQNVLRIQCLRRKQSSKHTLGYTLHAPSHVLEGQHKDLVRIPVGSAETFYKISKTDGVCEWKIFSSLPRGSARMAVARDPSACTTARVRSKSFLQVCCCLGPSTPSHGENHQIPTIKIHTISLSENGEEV

D(2) dopamine receptor = D(2) dopamine receptor (Homo sapiens, UniProt P14416); assay: Displacement of [3H]spiperone from human dopamine D2 receptor expressed in CHO cells after 30 mins by scintillation counting analysis; type: cell-based
[3] = Apparent permeability across apical to basolateral side in human Caco2 cells at 1 to 20 uM by LC-MS/MS analysis; type: ADME, cell-based; conditions: Caco-2
Procedure, shortened: (§1)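 Caco-2 monolayers were grown on permeable filters for 21–28 days. A 2 mM DMSO stock was diluted in Hanks-Hepes buffer, pH 7.4, and added to the apical (A–B) or basolateral (B–A) side. The receiver side was sampled over 240 min and topped up with fresh buffer, then analysed by LC–MS/MS. […] Efflux ratio = Papp(B–A)/Papp(A–B).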

[4] = Ratio of drug level in brain to plasma in rat at 1 hr; type: ADME, cell-free; conditions: brain and plasma, read-out: BPR
[5] = Unbound fraction in rat plasma at 1000 ng/g after 5 hrs by equilibrium dialysis method; type: ADME, cell-free
Procedure, shortened: (§2)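 Free fraction was measured by 96-well equilibrium dialysis through 3 kDa membranes. Plasma was diluted 1:1 with PBS; rat brain was sonicated on ice to 1:2 brain:PBS. Matrices were spiked at 1000 ng/g (n = 6) and dialysed against PBS for 5 h at 37 °C. Samples were read by LC–MS/MS, and fu was calculated per Kalvass–Maurer with correction for brain dilution.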

[6] = Unbound fraction in rat brain at 1000 ng/g after 5 hrs by equilibrium dialysis method; type: ADME, tissue-based; procedure, shortened: as §2
[7] = Efflux ratio of apparent permeability from basolateral to apical side over apical to basolateral side in human Caco2 cells at 1 to 20 uM; type: ADME, cell-based; conditions: Caco-2; procedure, shortened: as §1
[8] = Ratio of drug level in brain to plasma at steady state in rat at 1000 ng/g after 5 hrs; type: ADME, cell-free; conditions: brain and plasma, read-out: BPR
Procedure, shortened: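 Steady-state rat brain/plasma ratio was estimated from equilibrium-dialysis free fractions (spike 1000 ng/g, 5 h, 37 °C, LC–MS/MS) as fu,plasma/fu,brain. This assumes passive distribution, with equal unbound concentrations in brain and plasma.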

[9] = Unbound fraction in cynomolgus monkey plasma at 1000 ng/g after 5 hrs by equilibrium dialysis method; type: ADME, cell-free, Macaca fascicularis; procedure, shortened: as §2
[10] = target: 5-hydroxytryptamine receptor 6 (Homo sapiens, UniProt P50406); assay: Displacement of [3H]LSD from human 5-HT6 receptor expressed in human HeLa cells after 60 mins by scintillation counting analysis; type: cell-based
Procedure, shortened: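 HeLa cells expressing human 5-HT6 were homogenised in 50 mM Tris, pH 7.4. Binding used 50 mM Tris, pH 7.7, and 1 nM [3H]LSD, with nonspecific binding taken with an indolylpiperidine 5-HT6 ligand. Incubation was 60 min at 22 °C, followed by GF/B filtration and scintillation counting. Ki came from ≥2 ten-point curves, via Cheng–Prusoff.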

[11] = Unbound fraction in human plasma at 1000 ng/g after 5 hrs by equilibrium dialysis method; type: ADME, cell-free; procedure, shortened: as §2
[12] = target: 5-hydroxytryptamine receptor 1B (Homo sapiens, UniProt P28222); assay: Displacement of [3H]CT from human 5-HT1B receptor expressed in human HeLa cells after 60 mins by scintillation counting analysis; type: cell-based
Procedure, shortened: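 Membranes from HeLa cells expressing human 5-HT1B were prepared in ice-cold 50 mM Tris, pH 7.4. The assay ran in 50 mM Tris, pH 7.7, with 0.8 mg/mL WGA SPA beads and 1.5 nM [3H]CT, for 60 min at room temperature, read by scintillation counting. Nonspecific binding was taken with 5-HT creatinine sulphate. Ki came from ≥2 ten-point curves spanning 4 decades, via Cheng–Prusoff.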

[13] = Unbound fraction in rhesus monkey plasma at 1000 ng/g after 5 hrs by equilibrium dialysis method; type: ADME, cell-free, Macaca mulatta; procedure, shortened: as §2
[14] = Apparent permeability across apical to basolateral side in human Caco2 cells at 20 uM by LC-MS/MS analysis; type: ADME, cell-based; conditions: Caco-2; procedure, shortened: as §1
[15] = target: 5-hydroxytryptamine receptor 2A (Homo sapiens, UniProt P28223); assay: Binding affinity to 5-HT2A receptor (unknown origin) by radioligand displacement assay
Procedure, shortened: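 This external human 5-HT2A binding assay (Cerep) tested compounds at two concentrations, one of them 100 nM. Ki was derived from a single run, so the error is unknown.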

[16] = Efflux ratio of apparent permeability from basolateral to apical side over apical to basolateral side in human Caco2 cells at 20 uM; type: ADME, cell-based; conditions: Caco-2
Procedure, shortened: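 Caco-2 monolayers grown 21–28 days on permeable filters; 2 mM DMSO stock diluted in Hanks-Hepes buffer, pH 7.4, and added to the apical (A–B) or basolateral (B–A) chamber. The opposite chamber was sampled over 240 min, with buffer replaced, and analysed by LC–MS/MS. Papp = dQ/dt × 1/(A × C0), with area 1.1 cm²; ratio = Papp(B–A)/Papp(A–B); N = 2.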

[17] = target: T2, Alpha-1D adrenergic receptor (Rattus norvegicus, UniProt P23944); assay: Displacement of [3H]prazosine from rat alpha1D adrenoceptor expressed in CHO cells after 20 mins by scintillation counting analysis; type: cell-based
T2 sequence (P23944 whole entry): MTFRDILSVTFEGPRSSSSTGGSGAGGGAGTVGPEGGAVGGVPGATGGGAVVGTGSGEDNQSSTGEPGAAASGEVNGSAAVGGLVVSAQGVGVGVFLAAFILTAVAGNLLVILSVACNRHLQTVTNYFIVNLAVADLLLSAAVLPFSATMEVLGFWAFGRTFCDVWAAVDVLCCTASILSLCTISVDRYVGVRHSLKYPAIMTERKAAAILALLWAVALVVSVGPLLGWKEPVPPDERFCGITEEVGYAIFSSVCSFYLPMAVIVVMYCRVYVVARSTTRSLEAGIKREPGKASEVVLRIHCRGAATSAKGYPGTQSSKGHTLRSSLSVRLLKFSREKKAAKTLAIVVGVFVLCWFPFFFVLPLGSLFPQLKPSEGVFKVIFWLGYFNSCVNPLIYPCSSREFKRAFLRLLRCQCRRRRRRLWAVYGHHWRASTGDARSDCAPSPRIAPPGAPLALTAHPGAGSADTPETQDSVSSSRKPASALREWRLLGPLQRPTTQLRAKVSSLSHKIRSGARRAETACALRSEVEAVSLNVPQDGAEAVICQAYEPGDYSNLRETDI

[18] = target: T3, Alpha-1B adrenergic receptor (Mesocricetus auratus, UniProt P18841); assay: Displacement of [3H]prazosine from hamster alpha1B adrenoceptor expressed in Rat1 cells after 20 mins by scintillation counting analysis; type: cell-based
T3 sequence (P18841 whole entry): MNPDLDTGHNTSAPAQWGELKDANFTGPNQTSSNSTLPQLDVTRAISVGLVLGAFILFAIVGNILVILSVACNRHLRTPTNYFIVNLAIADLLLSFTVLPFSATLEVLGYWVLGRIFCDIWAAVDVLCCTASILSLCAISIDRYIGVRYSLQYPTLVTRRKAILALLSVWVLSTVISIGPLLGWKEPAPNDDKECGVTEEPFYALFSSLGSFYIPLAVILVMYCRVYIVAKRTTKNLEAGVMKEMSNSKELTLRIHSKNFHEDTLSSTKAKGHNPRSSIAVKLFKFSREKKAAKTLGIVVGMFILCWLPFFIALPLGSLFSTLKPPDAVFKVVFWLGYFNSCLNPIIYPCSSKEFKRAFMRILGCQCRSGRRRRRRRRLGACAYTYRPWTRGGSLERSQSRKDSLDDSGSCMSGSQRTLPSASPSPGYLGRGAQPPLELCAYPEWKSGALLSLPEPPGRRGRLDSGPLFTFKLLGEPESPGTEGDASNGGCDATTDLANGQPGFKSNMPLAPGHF

Chain of D(2) dopamine receptor (P14416 whole entry): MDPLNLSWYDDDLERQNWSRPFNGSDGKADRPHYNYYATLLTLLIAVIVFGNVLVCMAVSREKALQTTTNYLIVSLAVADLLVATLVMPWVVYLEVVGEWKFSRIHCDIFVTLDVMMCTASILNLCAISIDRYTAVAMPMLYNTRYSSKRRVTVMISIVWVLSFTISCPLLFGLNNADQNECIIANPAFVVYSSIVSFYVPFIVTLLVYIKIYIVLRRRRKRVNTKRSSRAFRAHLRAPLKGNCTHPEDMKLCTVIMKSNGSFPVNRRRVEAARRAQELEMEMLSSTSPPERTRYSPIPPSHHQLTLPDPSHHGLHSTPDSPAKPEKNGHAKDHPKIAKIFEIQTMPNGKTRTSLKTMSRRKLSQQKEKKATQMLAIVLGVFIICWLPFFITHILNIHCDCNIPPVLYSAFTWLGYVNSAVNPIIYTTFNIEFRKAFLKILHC
Chain of 5-hydroxytryptamine receptor 1B (P28222 whole entry): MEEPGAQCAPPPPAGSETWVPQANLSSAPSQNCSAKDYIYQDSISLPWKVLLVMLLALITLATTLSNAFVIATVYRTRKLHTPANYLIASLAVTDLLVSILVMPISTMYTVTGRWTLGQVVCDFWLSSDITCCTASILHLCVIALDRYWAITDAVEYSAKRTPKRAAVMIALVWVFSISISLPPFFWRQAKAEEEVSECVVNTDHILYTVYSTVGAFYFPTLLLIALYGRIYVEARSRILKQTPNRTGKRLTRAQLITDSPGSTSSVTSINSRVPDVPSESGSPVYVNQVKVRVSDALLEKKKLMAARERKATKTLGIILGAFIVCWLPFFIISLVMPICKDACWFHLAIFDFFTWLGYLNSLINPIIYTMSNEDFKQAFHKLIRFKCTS
Chain of 5-hydroxytryptamine receptor 2A (P28223 whole entry): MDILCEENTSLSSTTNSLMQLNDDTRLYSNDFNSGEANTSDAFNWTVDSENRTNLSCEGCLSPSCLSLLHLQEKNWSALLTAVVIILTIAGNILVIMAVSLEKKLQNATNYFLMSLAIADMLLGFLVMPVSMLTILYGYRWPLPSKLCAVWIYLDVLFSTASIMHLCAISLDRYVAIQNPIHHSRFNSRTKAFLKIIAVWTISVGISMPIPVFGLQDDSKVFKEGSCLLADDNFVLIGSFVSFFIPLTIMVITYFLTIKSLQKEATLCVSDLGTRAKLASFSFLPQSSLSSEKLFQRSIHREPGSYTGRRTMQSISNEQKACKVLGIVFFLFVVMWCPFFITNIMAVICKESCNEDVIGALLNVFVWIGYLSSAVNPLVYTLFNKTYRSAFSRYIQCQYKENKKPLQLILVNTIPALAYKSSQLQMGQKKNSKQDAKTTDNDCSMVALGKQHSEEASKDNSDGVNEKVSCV
Chain of 5-hydroxytryptamine receptor 6 (P50406 whole entry): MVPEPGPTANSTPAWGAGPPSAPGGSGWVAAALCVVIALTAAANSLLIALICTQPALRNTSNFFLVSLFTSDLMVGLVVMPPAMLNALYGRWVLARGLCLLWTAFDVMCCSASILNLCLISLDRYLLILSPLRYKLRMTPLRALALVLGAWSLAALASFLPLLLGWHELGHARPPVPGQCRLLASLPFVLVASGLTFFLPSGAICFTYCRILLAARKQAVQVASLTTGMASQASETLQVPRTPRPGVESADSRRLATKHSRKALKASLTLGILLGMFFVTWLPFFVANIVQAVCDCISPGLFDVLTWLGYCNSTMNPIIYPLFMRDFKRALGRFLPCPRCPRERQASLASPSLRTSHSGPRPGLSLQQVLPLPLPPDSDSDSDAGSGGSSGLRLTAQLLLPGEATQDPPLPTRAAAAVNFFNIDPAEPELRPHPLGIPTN

Structure (SMILES) | Ratio Ki [1] | Ki [2] [nM] | Ki (D(2) dopamine receptor) [nM] | fraction unbound at 5 h, 1000 ng/g [5] | fraction unbound at 5 h, 1000 ng/g [6] | Kp at 5 h, 1000 ng/g [8] | also measured
CN1CCC(c2cn(-c3ccc(F)cc3)c3ccc(-c4cccnc4)cc23)CC1 | 33 | 2.3 | 76 |  |  |  | 
CN1CCC(c2cn(-c3ccncc3)c3ccc(-c4cnn(C)c4)cc23)CC1 | 168 | 38 | 6400 |  |  |  | 
CCN1CCC[C@H]1CNC(=O)c1c(O)c(Cl)cc(Cl)c1OC [RACLOPRIDE] |  |  |  | 0.27 | 0.08 | 3.4 | Papp A→B at up to 20 µM [3]: 66 ×10⁻⁶ cm/s; Kp at 1 h [4]: 6.4; efflux ratio at up to 20 µM [7]: 0.5
CN1CCC(c2cn(-c3ccncc3)c3ccc(-c4ccncc4)cc23)CC1 | 11 | 24 | 260 |  |  |  | 
Cn1nnc(-c2ccc3c(c2)c(C2CCN(CCN4CCNC4=O)CC2)cn3-c2ccc(F)cc2)n1 |  |  |  | 0.022 | 0.0035 | 6.3 | Papp A→B at up to 20 µM [3]: 12 ×10⁻⁶ cm/s; Kp at 1 h [4]: 0.26
CN1CCC(c2cn(-c3ccc(F)cc3)c3ccc(-c4nnn(C)n4)cc23)CC1 | 246 | 0.28 | 69 |  |  |  | 
CN1CCC(c2cn(-c3ccc(F)cc3)c3ccc(-c4ccn(C)n4)cc23)CC1 | 296 | 0.54 | 160 |  |  |  | 
Cn1cc(-c2ccc3c(c2)c(C2CCN(CCN4CCNC4=O)CC2)cn3-c2ccc(F)cc2)nn1 |  |  |  | 0.072 | 0.0081 | 8.9 | Papp A→B at up to 20 µM [3]: 5 ×10⁻⁶ cm/s; Kp at 1 h [4]: > 0.05
CN1CCC(c2cn(-c3ccc(F)cc3)c3ccc(-c4cncnc4)cc23)CC1 |  |  |  | 0.088 | 0.0025 | 35 | fraction unbound at 5 h, 1000 ng/g [9]: 0.1; Ki [10]: 16 nM; fraction unbound at 5 h, 1000 ng/g [11]: 0.096; Ki [12]: 13 nM; fraction unbound at 5 h, 1000 ng/g [13]: 0.13; Papp A→B at 20 µM [14]: 13 ×10⁻⁶ cm/s
CN1CCC(c2cn(-c3ccc(F)cc3)c3ccc(-c4ncn(C)n4)cc23)CC1 | 1380 | 0.16 | 220 | 0.074 | 0.002 | 37 | fraction unbound at 5 h, 1000 ng/g [9]: 0.16; Ki [15]: 89 nM; efflux ratio at 20 µM [16]: 0.7; fraction unbound at 5 h, 1000 ng/g [11]: 0.17; Ki [17]: 15 nM; fraction unbound at 5 h, 1000 ng/g [13]: 0.18; Ki [18]: 6.4 nM; Papp A→B at 20 µM [14]: 18 ×10⁻⁶ cm/s
CN1CCC(c2cn(-c3ccc(F)cc3)c3ccc(-c4ccnn4C)cc23)CC1 | 47 | 0.32 | 15 |  |  |  | 
CN1CCC(c2cn(-c3ccncc3)c3ccc(-c4cncnc4)cc23)CC1 | 44 | 19 | 830 |  |  |  | 
CN1CCC(c2cn(-c3ccncc3)c3ccc(-c4cccnc4)cc23)CC1 | 50 | 22 | 1100 |  |  |  | 
CN1CCC(c2cn(-c3ccncc3)c3ccc(-c4ccnn4C)cc23)CC1 | 46 | 19 | 880 |  |  |  | 
CN1CCC(c2cn(-c3ccc(F)cc3)c3ccc(-c4cnn(C)c4)cc23)CC1 | 56 | 2.7 | 150 |  |  |  | 
COc1ccccc1N1CCN(CCN(C(=O)C2CCCCC2)c2ccccn2)CC1 [WAY-100,635] |  |  |  | 0.1 | 0.084 | 1.2 | Papp A→B at up to 20 µM [3]: 38 ×10⁻⁶ cm/s; Kp at 1 h [4]: 1.7; efflux ratio at up to 20 µM [7]: 0.9
CN1CCC(c2cn(-c3ccc(F)cc3)c3ccc(-c4ccncc4)cc23)CC1 | 3 | 10 | 27 |  |  |  | 
